AF4-AF9 inh: blocks AF4 peptide binding to human AF9; AlphaScreen, biotin-AF4 peptide binding to FLAG-AF9; P42568; 350,000 tested, 0.47% active; inhibition, % at 10 µM;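 active = every replicate reaching a set inhibition limit, whatever the replicate mean, cut at about 25% in these data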;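 note: 0% = plate neutral control median and 100% = total signal loss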
Target sequence (P42568 whole entry, looked up): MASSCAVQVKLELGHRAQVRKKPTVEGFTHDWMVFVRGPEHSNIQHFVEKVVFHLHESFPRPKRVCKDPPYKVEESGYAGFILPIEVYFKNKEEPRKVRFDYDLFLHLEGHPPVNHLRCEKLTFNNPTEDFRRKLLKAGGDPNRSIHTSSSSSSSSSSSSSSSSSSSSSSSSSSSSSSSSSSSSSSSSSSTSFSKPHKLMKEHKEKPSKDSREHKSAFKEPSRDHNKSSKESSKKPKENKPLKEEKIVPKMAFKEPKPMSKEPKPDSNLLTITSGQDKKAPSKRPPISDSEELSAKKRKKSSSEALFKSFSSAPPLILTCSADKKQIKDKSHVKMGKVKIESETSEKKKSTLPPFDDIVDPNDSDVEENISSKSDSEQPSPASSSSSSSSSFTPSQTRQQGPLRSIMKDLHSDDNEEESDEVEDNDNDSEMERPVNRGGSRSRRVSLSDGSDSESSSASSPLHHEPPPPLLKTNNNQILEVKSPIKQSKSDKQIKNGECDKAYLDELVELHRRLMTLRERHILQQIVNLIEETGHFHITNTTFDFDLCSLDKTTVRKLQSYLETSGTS
FN deposition inh: fibronectin deposition inhibition; AID 743247; inhibition, % at 12.6 µM; AH1F fibroblasts, Alexa488-fibronectin deposition fluorescence, overnight; 350,000 tested, 0.086% active;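 active = mean inhibition across replicates of 30% or more, regardless of how many single replicates reach that level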;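 note: positive control wells lacked labelled fibronectin entirely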
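test system = AH1F fibroblasts assembling fluorescent fibronectin matrix | quantity = 10000 AH1F cells per well | buffer or medium = DMEM plus 2% serum, read in PBS | doses = single dose, pinned | incubation = 1 h cell attachment, overnight exposure to compound and label | detection = fluorescence at 485 nm excitation, 525 nm emission | read-out basis = inhibition from reduced deposited-fibronectin fluorescence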
ERp5 inh: inhibitors of human ERp5 | ERp5 insulin aggregation, absorbance 650 nm, 90 min | inhibition, % at 9.99 µM | 350,000 tested, 0.05% active;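 active = mean replicate inhibition above about 25%, with every replicate also reaching it, limit read from the data, passing the limit was not always enough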
PDI inh: inhibitors of human protein disulfide isomerase | P07237 | PDI insulin aggregation turbidity, A650, 90 min | inhibition, % at 10 µM | 350,000 tested, 0.052% active;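 active = mean inhibition across replicates of 30% or more, whatever share of single replicates reach that level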
SIRT5 block: inhibitors of human sirtuin-5 desuccinylase; Purified SirT5, succinyl-peptide AMC, trypsin-coupled fluorescence; inhibition, % at 15 µM; 330,000 tested, 1.1% active; in the data active = inhibition above about 15%
Starred values were filed as active, the others as inactive; . = not tested or not shown; ! = not active in a repeat. Only some compounds are listed: those with a hit (about 1.3% of all), similar ones and a draw of the others.

SMILES	AF4-AF9 inh	FN deposition inh	ERp5 inh	PDI inh	SIRT5 block
C=CCn1c(C)cc(C(=O)Cn2nc(C(=O)O)c3ccccc3c2=O)c1C	-1.3	-5.9	21.6	-1.1	7.3
COc1ccc(S(=O)(=O)N(C)C[C@@H]2OCCCC[C@@H](C)Oc3ccc(NS(=O)(=O)c4ccc(C)cc4)cc3C(=O)N([C@H](C)CO)C[C@@H]2C)cc1	-2.3	.	-4.1	.	15.1*
O=C(NCC(=O)N1CCN(C(c2ccccc2)c2ccccc2)CC1)c1ccc(Br)o1	2.0	.	-4.7	-25.5	0.5
O=C(OCc1ccccc1)N1CCC2CC1c1cc(-c3ccc(F)cc3)ccc12 (stereo unspecified)	0.1	-1.7	4.0	15.1	-6.9
C[C@@H]1CN([C@H](C)CO)C(=O)c2cc(NS(=O)(=O)c3cn(C)cn3)ccc2O[C@H]1CN(C)C(=O)Nc1ccccc1	-5.4	4.9	2.9	4.3	23.1*!
CCCCCCCCCCCCCCCCCCNc1ccn(C2OC(COP(=O)(O)OCC3OC(n4cc(F)c(=O)[nH]c4=O)CC3O)C(O)C2O)c(=O)n1 (stereo unspecified)	0.1	2.8	-10.0	-19.9	35.5*
C[n+]1c(-c2ccccc2)cc2c(=Cc3ccccc3)c3ccccc3n21	28.5*	1.7	-4.9	7.6	.
C=CCN(c1ccccc1)S(=O)(=O)c1cccc(C(=O)NCc2ccncc2)c1	1.4	0.3	3.8	1.2	5.5
COC(CNC(=O)CCc1c(C)nc2c(c(C)nn2-c2ccc(C)cc2)c1C)OC	-0.9	8.8	3.2	16.1	-6.6
C[C@H](O)C#Cc1ccc2c(c1)O[C@H](CN(C)Cc1ccc(-c3ccccc3)cc1)[C@@H](C)CN([C@H](C)CO)S2(=O)=O	0.1	.	0.4	.	27.6*
CC(O)[C@H]1CN=C(N)N1CC1CCCCC1 (stereo partly specified)	-3.1	5.3	-4.3	-3.6	15.5*
CCCN(CCC)CCN1CCN(C(=O)[C@H](CCc2ccccc2)NC(=O)[C@H]2O[C@@H](n3cnc4c(N)ncnc43)[C@H](O)[C@@H]2O)CC1	.	0.6	2.6	.	29.4*
O=C(Nc1ccnn1C1CCN(C2CCC2)CC1)c1ccccc1Cl	0.1	-9.7	-0.8	-16.1	0.7
COc1ccccc1NS(=O)(=O)c1ccc(C(=O)N2CCN(c3ccccn3)CC2)cc1	2.6	-10.5	26.9*	-5.3	-3.1
Cc1cc(N)n(-c2ccc(Oc3ccccc3)c(S(=O)(=O)O)c2)n1	1.2	1.0	-1.7	-11.8	47.5*
CO[C@H]1CC[C@@H]2CCOc3c(C#N)cccc3C(=O)N(C)C[C@@H](C)C(=O)N(C)C[C@H]1O2	-2.4	2.3	2.5	.	1.5
CN(C)CC(=O)N1[C@H](CO)[C@H](c2ccccc2)C12CN(CCC(F)(F)F)C2	0.8	-23.5	-2.7	.	13.0
C[C@H]1CCCCO[C@@H](CN(C)Cc2ccc(C(F)(F)F)cc2)[C@@H](C)CN([C@@H](C)CO)C(=O)c2cc(N(C)C)ccc2O1	37.2*	.	4.9	.	6.1
CCCc1cc(=O)[nH]c(SCC(=O)N2CCN(S(=O)(=O)c3ccc(Cl)cc3)CC2)n1	.	13.6	.	-1.5	.
Cc1cc(NC(=O)CSc2ccc(-c3ccccc3)nn2)no1	.	9.6	.	3.1	.
CC(=O)N1[C@H](CO)[C@H](c2ccc(C3=CCCC3)cc2)[C@H]1CNC(=O)CC1CC1	-3.4	2.1	-3.1	.	-0.6
COc1ccc(S(=O)(=O)N(C)C[C@H]2OCCCC[C@@H](C)Oc3ccc(NS(=O)(=O)c4cn(C)cn4)cc3C(=O)N([C@@H](C)CO)C[C@H]2C)cc1	-0.5	2.1	-0.1	.	16.0*
Cc1cccc(Oc2ccc(Cl)cc2N)c1	1.4	.	-6.8	-2.3	112.0*
COc1ccc(CN/C=C2\CCCCC2=O)cc1	5.5	.	3.1	12.6	-3.7
CC(=O)N(Cc1ccc(F)cc1)C1=C(NCCc2ccccc2)C(=O)c2ccccc2C1=O	.	41.9*	.	-6.0	.
SMILES	AF4-AF9 inh	FN deposition inh	ERp5 inh	PDI inh	SIRT5 block
Cc1ccc(C(=O)N2CCN(Cc3ccc4c(c3)OCO4)CC2)cc1S(=O)(=O)N1CCOCC1	-1.0	5.3	0.9	-4.0	16.0*
CCOC(=O)C1CCN(C(=O)Cn2nc(C)n3c(cc4cc(C)ccc43)c2=O)CC1	-3.6	-8.7	-2.5	-2.0	2.9
C[C@@H]1CN([C@@H](C)CO)S(=O)(=O)c2ccc(C#C[C@@H](C)O)cc2O[C@@H]1CN(C)Cc1ccccc1	-0.5	1.9	-1.2	.	14.2
COc1ccccc1NC(=O)CNc1ccc(F)c(Cl)c1	-1.5	2.4	-4.1	3.6	31.0*
O=C(O)c1ccccc1N/N=C/c1cc(Br)cc(Br)c1O	30.1*	8.3	6.4	-0.2	-3.8
CC[C@]12c3[nH]c4ccccc4c3CCN1C(=O)C(CC(=O)NC/C=C(\C)CCC=C(C)C)C[C@@H]2C(=O)N1CCN(C(=O)c2ccco2)CC1 (stereo partly specified)	0.3	.	-0.1	25.1	16.3*
C[C@H]1CN([C@@H](C)CO)C(=O)Cc2cc(NC(=O)CCN3CCOCC3)ccc2O[C@H]1CN(C)CC1CCCCC1	0.2	.	2.0	.	20.3*
O=C(C[C@@H]1C[C@H]2c3cc(NC(=O)Nc4ccccc4F)ccc3O[C@H]2[C@H](CO)O1)NCC(F)(F)F	-0.3	0.4	84.1*!	-4.7	0.4
COc1ccccc1C(=O)NC(=S)N1CCCc2ccccc21	-64.9	.	1.2	-2.1	0.7
C[C@H]1CN([C@@H](C)CO)C(=O)c2cc(NC(=O)Nc3ccc(C(F)(F)F)cc3)ccc2O[C@H]1CN(C)C(=O)Nc1ccc2c(c1)OCO2	3.8	.	-5.1	.	6.4
COc1ccc(NC(=O)Nc2cccc3c2O[C@@H](CN(C)Cc2ccc(Oc4ccccc4)cc2)[C@H](C)CN([C@@H](C)CO)C3=O)cc1	-2.3	.	0.2	.	16.3*
O=C(Cn1cnc2cc([N+](=O)[O-])ccc2c1=O)NCCc1ccc(F)cc1	0.1	.	5.0	-3.8	-5.1
C=CCNC(=O)CN1CCC(c2nc3ccccc3[nH]2)CC1	-0.4	8.3	-4.1	11.2	-3.9
O=C(CCN=C1NS(=O)(=O)c2ccccc21)OCC(=O)c1ccccc1Cl	-4.9	.	-0.5	-10.7	16.0*
CN1CCc2cccc3c2[C@H]1Cc1ccc(O)c(O)c1-3	29.3*!	-7.8	-1.2	2.4	0.6
Cc1noc(C)c1NC(=O)Nc1ccc2c(c1)C(=O)N([C@H](C)CO)C[C@H](C)[C@H](CN(C)S(=O)(=O)c1c(C)noc1C)OCCCC[C@H](C)O2	-1.9	.	-0.5	.	7.1
CCN(CC)CCOc1ccc(/C(=C(\Cl)c2ccccc2)c2ccccc2)cc1	31.6*	-3.2	0.3	10.2	-12.1
Cc1cccc(-c2ccc([C@@H]3[C@@H](CO)N4CCCCN(C(=O)c5ccncc5)C[C@@H]34)cc2)c1	-6.1	.	-6.9	.	-0.2
CC(=O)NS(=O)(=O)c1ccc(N2C(=O)c3ccccc3C2=O)cc1	-2.1	-9.1	0.6	-3.5	15.4*
O=S(=O)(c1ccc(F)cc1)N1CCCCN2[C@H](CO)[C@@H](c3ccc(-c4ccccc4F)cc3)[C@H]2C1	1.8	.	5.3	.	22.1*
CCCN(C(=O)C(NC(=O)c1ccccc1)C(C)C)c1c(N)n(Cc2ccccc2)c(=O)[nH]c1=O (stereo unspecified)	0.7	6.2	5.3	0.5	-1.0
COc1ccc(C=NNC(=O)c2cc(C)oc2C)cc1O	-1.1	2.1	-9.3	-5.8	1.8

Screening data from PubChem.
